Assay results taken from ChEMBL document CHEMBL1287651, “Synthesis and in vitro antibacterial activity of fluoroquinolone derivatives containing 3-(N'-alkoxycarbamimidoyl)-4-(alkoxyimino) pyrrolidines” (2010).
Converted amounts (≈) assume the structure as drawn.

Tests used:
Type in all cases: functional
[1] = tested on: Staphylococcus epidermidis; test: Antibacterial activity against methicillin-sensitive Staphylococcus epidermidis 09-3 after 18 to 24 hrs by twofold serial dilution method
Outline: (§1)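 Standard twofold serial agar dilution method on agar media for MIC determination. Screened against representative Gram-positive and Gram-negative strains. Levofloxacin and GMFX served as control drugs.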

[2] = tested on: Klebsiella pneumoniae; test: Antibacterial activity against Klebsiella pneumoniae 09-21 after 18 to 24 hrs by twofold serial dilution method
Outline: (§2)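 MIC determined by the standard twofold serial dilution method on agar media, screening against Gram-positive and Gram-negative strains. Levofloxacin and gemifloxacin were run alongside as reference drugs.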

[3] = tested on: Staphylococcus aureus; test: Antibacterial activity against methicillin-resistant Staphylococcus aureus 08-1 after 18 to 24 hrs by twofold serial dilution method; outline: as §1
[4] = tested on: Pseudomonas aeruginosa; test: Antibacterial activity against Pseudomonas aeruginosa 09-33 after 18 to 24 hrs by twofold serial dilution method; outline: as §2
[5] = tested on: Pseudomonas aeruginosa; test: Antibacterial activity against Pseudomonas aeruginosa 09-32 after 18 to 24 hrs by twofold serial dilution method; outline: as §2
[6] = tested on: Staphylococcus epidermidis; test: Antibacterial activity against methicillin-resistant Staphylococcus epidermidis 09-4 after 18 to 24 hrs by twofold serial dilution method; outline: as §1
[7] = tested on: Escherichia coli; test: Antibacterial activity against Escherichia coli ATCC 25922 after 18 to 24 hrs by twofold serial dilution method; outline: as §2
[8] = tested on: Streptococcus pneumoniae; test: Antibacterial activity against Streptococcus pneumoniae 08-4 after 18 to 24 hrs by twofold serial dilution method; outline: as §2
[9] = tested on: Pseudomonas aeruginosa; test: Antibacterial activity against Pseudomonas aeruginosa ATCC 27853 after 18 to 24 hrs by twofold serial dilution method; outline: as §2
[10] = tested on: Staphylococcus epidermidis; test: Antibacterial activity against methicillin-resistant Staphylococcus epidermidis 09-3 after 18 to 24 hrs by twofold serial dilution method; outline: as §1
[11] = tested on: Staphylococcus epidermidis; test: Antibacterial activity against methicillin-sensitive Staphylococcus epidermidis 09-6 after 18 to 24 hrs by twofold serial dilution method; outline: as §1
[12] = tested on: Escherichia coli; test: Antibacterial activity against Escherichia coli 08-21 after 18 to 24 hrs by twofold serial dilution method; outline: as §2
[13] = tested on: Enterococcus faecalis; test: Antibacterial activity against Enterococcus faecalis 08-12 after 18 to 24 hrs by twofold serial dilution method; outline: as §2
[14] = tested on: Streptococcus pneumoniae; test: Antibacterial activity against Streptococcus pneumoniae 08-2 after 18 to 24 hrs by twofold serial dilution method; outline: as §2
[15] = tested on: Klebsiella pneumoniae; test: Antibacterial activity against Klebsiella pneumoniae 09-22 after 18 to 24 hrs by twofold serial dilution method; outline: as §2
[16] = tested on: Enterococcus faecalis; test: Antibacterial activity against Enterococcus faecalis 08-10 after 18 to 24 hrs by twofold serial dilution method; outline: as §2
[17] = tested on: Escherichia coli; test: Antibacterial activity against Escherichia coli 08-22 after 18 to 24 hrs by twofold serial dilution method; outline: as §2
[18] = tested on: Enterococcus faecium; test: Antibacterial activity against Enterococcus faecium 08-2 after 18 to 24 hrs by twofold serial dilution method; outline: as §2
[19] = tested on: Enterococcus faecium; test: Antibacterial activity against Enterococcus faecium 08-7 after 18 to 24 hrs by twofold serial dilution method; outline: as §2
[20] = tested on: Staphylococcus aureus; test: Antibacterial activity against methicillin-sensitive Staphylococcus aureus 08-2 after 18 to 24 hrs by twofold serial dilution method; outline: as §1
[21] = tested on: Pseudomonas aeruginosa; test: Antibacterial activity against Pseudomonas aeruginosa 09-35 after 18 to 24 hrs by twofold serial dilution method; outline: as §2
[22] = tested on: Staphylococcus aureus; test: Antibacterial activity against Staphylococcus aureus ATCC […] after 18 to 24 hrs by twofold serial dilution method; outline: as §2
[23] = tested on: Pseudomonas aeruginosa; test: Antibacterial activity against Pseudomonas aeruginosa 09-34 after 18 to 24 hrs by twofold serial dilution method; outline: as §2
[24] = tested on: Staphylococcus epidermidis; test: Antibacterial activity against methicillin-resistant Staphylococcus epidermidis 09-2 after 18 to 24 hrs by twofold serial dilution method; outline: as §1
[25] = tested on: Klebsiella pneumoniae; test: Antibacterial activity against Klebsiella pneumoniae 09-23 after 18 to 24 hrs by twofold serial dilution method; outline: as §2

Row | Compound | MIC [1] [µg/mL] | MIC [2] [µg/mL] | MIC [3] [µg/mL] | MIC [4] [µg/mL] | MIC [5] [µg/mL] | MIC [6] [µg/mL] | MIC [7] [µg/mL] | MIC [8] [µg/mL] | MIC [9] [µg/mL] | MIC [10] [µg/mL] | MIC [11] [µg/mL] | MIC [12] [µg/mL] | MIC [13] [µg/mL] | MIC [14] [µg/mL] | MIC [15] [µg/mL] | MIC [16] [µg/mL] | MIC [17] [µg/mL] | MIC [18] [µg/mL] | MIC [19] [µg/mL] | MIC [20] [µg/mL] | also measured
1 | CCO/N=C1\CN(c2nc3c(cc2F)c(=O)c(C(=O)O)cn3-c2ccc(F)cc2F)CC1/C(N)=N\OC (stereo not given) | 0.125 (≈ 0.241 µM) | 0.25 (≈ 0.482 µM) | 0.25 (≈ 0.482 µM) | > 128 | > 128 | 0.25 (≈ 0.482 µM) | 128 (≈ 247 µM) | 32 (≈ 61.7 µM) | 32 (≈ 61.7 µM) | 0.25 (≈ 0.482 µM) | 0.25 (≈ 0.482 µM) | > 128 | > 128 | 32 (≈ 61.7 µM) | 32 (≈ 61.7 µM) | > 128 | > 128 | > 128 | > 128 | 0.25 (≈ 0.482 µM) | MIC [21]: > 128 µg/mL; MIC [22]: 0.25 µg/mL (≈ 0.482 µM); MIC [23]: > 128 µg/mL; MIC [24]: 0.125 µg/mL (≈ 0.241 µM); MIC [25]: 32 µg/mL (≈ 61.7 µM)
2 | CCO/N=C(/N)C1CN(c2nc3c(cc2F)c(=O)c(C(=O)O)cn3-c2ccc(F)cc2F)C/C1=N\OC (stereo not given) | 0.125 (≈ 0.241 µM) | > 128 | 0.25 (≈ 0.482 µM) | > 128 | > 128 | 0.25 (≈ 0.482 µM) | > 128 | > 128 | > 128 | 0.25 (≈ 0.482 µM) | 0.25 (≈ 0.482 µM) | > 128 | > 128 | > 128 | 32 (≈ 61.7 µM) | > 128 | > 128 | > 128 | > 128 | 0.25 (≈ 0.482 µM) | MIC [21]: > 128 µg/mL; MIC [22]: 0.125 µg/mL (≈ 0.241 µM); MIC [23]: > 128 µg/mL; MIC [24]: 2 µg/mL (≈ 3.86 µM); MIC [25]: > 128 µg/mL
3 | CCO/N=C1\CN(c2nc3c(cc2F)c(=O)c(C(=O)O)cn3-c2ccc(F)cc2F)CC1/C(N)=N\OCC (stereo not given) | 32 (≈ 60.1 µM) | 16 (≈ 30 µM) | 32 (≈ 60.1 µM) | 128 (≈ 240 µM) | 128 (≈ 240 µM) | 64 (≈ 120 µM) | 16 (≈ 30 µM) | 128 (≈ 240 µM) | 64 (≈ 120 µM) | 0.06 (≈ 0.113 µM) | 32 (≈ 60.1 µM) | 128 (≈ 240 µM) | 128 (≈ 240 µM) | 128 (≈ 240 µM) | 128 (≈ 240 µM) | 128 (≈ 240 µM) | 128 (≈ 240 µM) | 128 (≈ 240 µM) | 128 (≈ 240 µM) | 0.06 (≈ 0.113 µM) | MIC [21]: 128 µg/mL (≈ 240 µM); MIC [22]: 0.06 µg/mL (≈ 0.113 µM); MIC [23]: 128 µg/mL (≈ 240 µM); MIC [24]: 0.06 µg/mL (≈ 0.113 µM); MIC [25]: 128 µg/mL (≈ 240 µM)
